Measurements published in ChEMBL document CHEMBL1143122, “Novel analogs of D-e-MAPP and B13. Part 1: synthesis and evaluation as potential anticancer agents” (Bioorg Med Chem, 2008).

Columns and labels:
SK-OV-3 = test: Antiproliferative activity against human SKOV3 cells after 48 hrs; format: functional; conditions: SK-OV-3, 48 h
In short: (§1)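 NCI 60-cell screen. Cells were grown in RPMI 1640 with 5% FBS and 2 mM L-glutamine, then plated at 5,000–40,000 cells/well according to doubling time and preincubated for 24 h at 37 °C in 5% CO2. Compounds were dissolved in DMSO at 400× the top final concentration and tested at five 10-fold dilutions from 10−4 to 10−8 M for 48 h. Growth was read spectrophotometrically; GI50 is 50% net protein reduction.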

SF-268 = test: Antiproliferative activity against human SF268 cells after 48 hrs; format: functional; conditions: SF-268, 48 h; in short: as §1
OVCAR-5 = test: Antiproliferative activity against human OVCAR5 cells after 48 hrs; format: functional; conditions: OVCAR-5, 48 h; in short: as §1
LOX IMVI = test: Antiproliferative activity against human LOXIMVI cells after 48 hrs; format: functional; in short: as §1
UO-31 = test: Antiproliferative activity against human UO31 cells after 48 hrs; format: functional; conditions: UO-31, 48 h
In short: (§2)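 NCI 60-cell-line screen. Lines grown in RPMI 1640 with 5% fetal bovine serum and 2 mM L-glutamine, plated at 5,000–40,000 cells/well according to doubling time, left 24 h at 37 °C in 5% CO2. Drug stocks in DMSO at 400-fold the top final concentration. Five 10-fold dilutions, 10−4 to 10−8 M, incubated 48 h. Growth read spectrophotometrically as net protein; GI50 taken as 50% reduction.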

SNB-75 = test: Antiproliferative activity against human SNB75 cells after 48 hrs; format: functional; conditions: SNB-75, 48 h; in short: as §1
BT-549 = test: Antiproliferative activity against human BT549 cells after 48 hrs; format: functional; conditions: BT-549, 48 h; in short: as §1
MDA-MB-435 = test: Antiproliferative activity against human MDA-MB-435 cells after 48 hrs; format: functional; conditions: Homo sapiens, MDA-MB-435, 48 h; in short: as §1
RPMI-8226 = test: Antiproliferative activity against human RPMI8226 cells after 48 hrs; format: functional; conditions: RPMI-8226, 48 h; in short: as §1
HOP-62 = test: Antiproliferative activity against human HOP62 cells after 48 hrs; format: functional; conditions: HOP-62, 48 h; in short: as §1
SK-MEL-28 = test: Antiproliferative activity against human SKMEL28 cells after 48 hrs; format: functional; conditions: SK-MEL-28, 48 h; in short: as §1
NCI-H322M = test: Antiproliferative activity against human NCI-H322M cells after 48 hrs; format: functional; in short: as §1
OVCAR-8 = test: Antiproliferative activity against human OVCAR8 cells after 48 hrs; format: functional; conditions: OVCAR-8, 48 h; in short: as §1
CAKI-1 = test: Antiproliferative activity against human CAKI1 cells after 48 hrs; format: functional; conditions: CAKI-1, 48 h; in short: as §1
HOP-92 = test: Antiproliferative activity against human HOP92 cells after 48 hrs; format: functional; conditions: HOP-92, 48 h; in short: as §1
MDA-MB-231 = test: Antiproliferative activity against human MDA-MB-231 cells after 48 hrs; format: functional; conditions: MDA-MB-231, 48 h; in short: as §1
K562 = test: Antiproliferative activity against human K562 cells after 48 hrs; format: functional; conditions: K562, 48 h; in short: as §1
UACC-62 = test: Antiproliferative activity against human UACC62 cells after 48 hrs; format: functional; conditions: UACC-62, 48 h; in short: as §2
UACC-257 = test: Antiproliferative activity against human UACC257 cells after 48 hrs; format: functional; conditions: UACC-257, 48 h; in short: as §2
HCT-15 = test: Antiproliferative activity against human HCT15 cells after 48 hrs; format: functional; conditions: Homo sapiens, HCT-15, 48 h; in short: as §1
MOLT-4 = test: Antiproliferative activity against human MOLT4 cells after 48 hrs; format: functional; conditions: MOLT-4, 48 h; in short: as §1
SK-MEL-2 = test: Antiproliferative activity against human SKMEL2 cells after 48 hrs; format: functional; conditions: SK-MEL-2, 48 h; in short: as §1
T47D = test: Antiproliferative activity against human T47D cells after 48 hrs; format: functional; in short: as §2
[1] = Antiproliferative activity against human […] cells after 48 hrs; format: functional; in short: as §1
NCI-H460 = test: Antiproliferative activity against human NCI-H460 cells after 48 hrs; format: functional; conditions: NCI-H460, 48 h; in short: as §1
U-251 = test: Antiproliferative activity against human U251 cells after 48 hrs; format: functional; conditions: U-251, 48 h; in short: as §2
DU-145 = test: Antiproliferative activity against human DU145 cells after 48 hrs; format: functional; conditions: DU-145, 48 h; in short: as §1
MCF7 = test: Antiproliferative activity against human MCF7 cells after 48 hrs; format: functional, cell-based; conditions: MCF7, 48 h
[2] = read-out: Log LC50 (the source's name) (converted)

CCCCCCCCCCCCCCN[C@H](CO)[C@H](O)c1ccccc1
GI50 (SK-OV-3): 6.76 µM | CC50 (SK-OV-3; [2]): 79.4 µM | TGI (SK-OV-3; read-out: Log TGI (converted)): 24.5 µM | GI50 (SF-268): 1.66 µM | TGI (SF-268; read-out: Log TGI (converted)): 3.24 µM | GI50 (OVCAR-5): 2.09 µM | CC50 (OVCAR-5; [2]): 7.08 µM | TGI (OVCAR-5; read-out: Log TGI (converted)): 3.8 µM | GI50 (LOX IMVI): 1.78 µM | LC50 (LOX IMVI): 5.75 µM | TGI (LOX IMVI; read-out: Log TGI (converted)): 3.16 µM | GI50 (UO-31): 3.8 µM | LC50 (UO-31): 79.4 µM | TGI (UO-31; read-out: Log TGI (converted)): 17.8 µM | GI50 (SNB-75): 2.29 µM | CC50 (SNB-75; [2]): 27.5 µM | TGI (SNB-75; read-out: Log TGI (converted)): 5.62 µM | GI50 (BT-549): 1.29 µM | LC50 (BT-549): 5.5 µM | TGI (BT-549; read-out: Log TGI (converted)): 2.63 µM | GI50 (MDA-MB-435): 1.78 µM | LC50 (MDA-MB-435): 5.62 µM | TGI (MDA-MB-435; read-out: Log TGI (converted)): 3.16 µM | GI50 (RPMI-8226): 1.66 µM | CC50 (RPMI-8226; [2]): 7.76 µM | TGI (RPMI-8226; read-out: Log TGI (converted)): 3.63 µM | GI50 (HOP-62): 1.48 µM | CC50 (HOP-62; [2]): 5.37 µM | TGI (HOP-62; read-out: Log TGI (converted)): 2.82 µM | GI50 (SK-MEL-28): 1.82 µM | LC50 (SK-MEL-28): 5.62 µM | TGI (SK-MEL-28; read-out: Log TGI (converted)): 3.24 µM | GI50 (NCI-H322M): 2.14 µM | CC50 (NCI-H322M; [2]): 7.24 µM | TGI (NCI-H322M; read-out: Log TGI (converted)): 3.89 µM | GI50 (OVCAR-8): 1.86 µM | TGI (OVCAR-8; read-out: Log TGI (converted)): 3.8 µM | GI50 (CAKI-1): 1.66 µM | CC50 (CAKI-1; [2]): 7.76 µM | TGI (CAKI-1; read-out: Log TGI (converted)): 3.55 µM | GI50 (HOP-92): 1.41 µM | LC50 (HOP-92): 5.89 µM | TGI (HOP-92; read-out: Log TGI (converted)): 2.88 µM | GI50 (MDA-MB-231): 1.74 µM | LC50 (50% lethal concentration) (MDA-MB-231): 6.61 µM | TGI (MDA-MB-231; read-out: Log TGI (converted)): 3.39 µM | GI50 (K562): 2.24 µM | LC50 (K562): > 100 µM | TGI (K562; read-out: Log TGI (converted)): 4.9 µM | GI50 (UACC-62): 1.82 µM | LC50 (UACC-62): 7.59 µM | TGI (UACC-62; read-out: Log TGI (converted)): 3.72 µM | GI50 (UACC-257): 1.7 µM | CC50 (UACC-257; [2]): 7.24 µM | TGI (UACC-257; read-out: Log TGI (converted)): 3.47 µM | GI50 (HCT-15): 1.91 µM | LC50 (HCT-15): 6.03 µM | TGI (HCT-15; read-out: Log TGI (converted)): 3.39 µM | GI50 (MOLT-4): 2.09 µM | GI50 (SK-MEL-2): 2.14 µM | LC50 (SK-MEL-2): > 100 µM | TGI (SK-MEL-2; read-out: Log TGI (converted)): 4.79 µM | GI50 (T47D): 1.91 µM | TGI (T47D; read-out: Log TGI (converted)): 3.63 µM | GI50 [1]: 3.16 µM | LC50 [1]: 91.2 µM | TGI ([1]; read-out: Log TGI (converted)): 17.4 µM | GI50 (NCI-H460): 1.86 µM | TGI (NCI-H460; read-out: Log TGI (converted)): 3.47 µM | GI50 (U-251): 1.78 µM | CC50 (U-251; [2]): 5.62 µM | TGI (U-251; read-out: Log TGI (converted)): 3.16 µM | GI50 (DU-145): 1.66 µM | CC50 (DU-145; [2]): 6.17 µM | TGI (DU-145; read-out: Log TGI (converted)): 3.16 µM | GI50 (MCF7): 1.82 µM | TGI (MCF7; read-out: Log TGI (converted)): 3.31 µM
